Experimental data taken from ChEMBL document CHEMBL1127834, “Naphthalenic lignan lactones as selective, nonredox 5-lipoxygenase inhibitors. Synthesis and biological activity of (methoxyalkyl)thiazole and methoxytetrahydropyran hybrids” (J Med Chem, 1994).

Legend:
[1] = Cmax value of compound was determined after 1 hr; type: ADME, organism-based; details: in vivo
In short: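 Male Sprague-Dawley rats (2), starved overnight, dosed orally at 50 mg/kg as a solution in 0.5% methocel. Jugular vein blood sampled at 0, 0.5, 1, 2, 4, 6 and 8 h. Plasma proteins precipitated with an equal volume of acetonitrile. Supernatant analysed by reversed-phase HPLC for the lactone.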

Homo sapiens [2] = species: Homo sapiens; experiment: In vitro inhibition of LTB4 formation in human peripheral blood polymorphonuclear leukocytes (HPMN); type: functional
Homo sapiens [3] = species: Homo sapiens; experiment: In vitro inhibition of LTB4 formation in human whole blood(HWB); type: functional
[4] = target: T1, Polyunsaturated fatty acid 5-lipoxygenase (Homo sapiens, UniProt P09917); experiment: In vitro potency against human 5-Lipoxygenase
T1 sequence (P09917 whole entry): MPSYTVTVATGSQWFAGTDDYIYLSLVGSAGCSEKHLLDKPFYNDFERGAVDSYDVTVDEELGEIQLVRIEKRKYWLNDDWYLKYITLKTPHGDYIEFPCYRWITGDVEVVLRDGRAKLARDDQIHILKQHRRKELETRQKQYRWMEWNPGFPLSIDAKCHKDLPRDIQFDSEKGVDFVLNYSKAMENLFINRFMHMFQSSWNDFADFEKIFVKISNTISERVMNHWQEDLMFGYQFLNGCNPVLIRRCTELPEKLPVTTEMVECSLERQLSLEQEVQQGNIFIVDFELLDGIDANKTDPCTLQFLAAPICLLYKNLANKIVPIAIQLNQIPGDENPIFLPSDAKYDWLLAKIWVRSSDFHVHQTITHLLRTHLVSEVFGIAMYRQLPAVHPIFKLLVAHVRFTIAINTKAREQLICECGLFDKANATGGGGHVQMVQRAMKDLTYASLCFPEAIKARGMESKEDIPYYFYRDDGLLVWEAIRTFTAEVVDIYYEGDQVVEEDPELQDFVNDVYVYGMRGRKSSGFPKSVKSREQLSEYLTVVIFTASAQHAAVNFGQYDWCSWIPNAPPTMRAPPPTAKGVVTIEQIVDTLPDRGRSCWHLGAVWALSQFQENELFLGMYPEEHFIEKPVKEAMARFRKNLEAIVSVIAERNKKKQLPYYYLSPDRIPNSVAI
In short: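 Soluble cell-free fraction of Sf9 cells expressing recombinant human 5-LO (10 μg protein/mL). Conjugated diene formation followed at A234. Inhibitors added from 500-fold DMSO stocks.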

Monkey = experiment: Inhibition of antigen-induced bronchoconstriction in allergic squirrel monkeys at 0.3 mg/kg; type: functional; details: in Saimiri
In short: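 Allergic squirrel monkeys dosed orally at 0.3 mg/kg 4 h before aerosol challenge with Ascaris antigen. Read-outs were the increase in airway resistance (RL) and the decrease in dynamic compliance (Cdyn).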

Rattus norvegicus [5] = species: Rattus norvegicus; experiment: Dose-dependent inhibition of LTB4 by the compound after 3h of oral pretreatment in rat pleural; type: functional
Rattus norvegicus [6] = species: Rattus norvegicus; experiment: Dose-dependent inhibition of LTB4 by the compound after 2 hr of oral pretreatment in rat pleural; type: functional

Cmax [1] [µM] | IC50 (Homo sapiens [2]) [nM] | IC50 (Homo sapiens [3]) [nM] | IC50 [4] [nM] | SMILES | inhibition in vivo at 0.3 mg/kg (Monkey) [%] | ED50 (Rattus norvegicus [5]) [mg/kg] | ED50 (Rattus norvegicus [6]) [mg/kg]
4 | 1.5 | 50 |  | COC1(c2cccc(COc3ccc4c(-c5ccccc5)c5c(cc4c3)C(=O)OC5)c2)CCOCC1 |  |  | 
 | 55 | 1500 | 1000 | COC1(c2cccc(COc3ccc4ccccc4c3)c2)CCOCC1 |  |  | 
 | 0.9 | 50 | 20 | COC1(c2cccc(OCc3ccc4c(-c5ccccc5)c5c(cc4c3)C(=O)OC5)c2)CCOCC1 |  |  | 
 | 2.2 | 700 | 50 | CCC(OC)(c1cccc(OCc2ccc3c(-c4ccccc4)c4c(cc3c2)C(=O)OC4)c1)c1nccs1 (configuration not stated) |  |  | 
 | 11 | > 3000 |  | CCC(OC)(c1cccc(COc2ccc3ccccc3c2)c1)c1nccs1 (configuration not stated) |  |  | 
 |  |  |  | COC1(c2cccc(COc3ccc4c(-c5ccccc5)c(CO)c(C(=O)[O-])cc4c3)c2)CCOCC1.[Na+] | 95 | 0.6 | 
 | 4.8 | 1400 | 160 | CCC(OC)(c1cccc(COc2ccc3c(-c4ccccc4)c4c(cc3c2)C(=O)OC4)c1)c1nccs1 (configuration not stated) |  |  | 
 | 1.2 | 60 | 10 | COC1(c2cccc(OCc3ccc4ccccc4c3)c2)CCOCC1 |  |  | 
 |  |  | 5000 | CC(C)(C)Sc1c(CC(C)(C)C(=O)O)n(Cc2ccc(Cl)cc2)c2ccc(OCc3ccc4ccccc4n3)cc12 [QUIFLAPON] |  |  | 0.5
 |  | 2000 |  | CC(c1cc2ccccc2s1)N(O)C(N)=O (configuration not stated) [ZILEUTON] |  |  | 
 | 4.4 | 700 |  | CCC(OC)(c1cccc(OCc2ccc3ccccc3c2)c1)c1nccs1 (configuration not stated) [ZM-211965] |  |  | 
